Data published in ChEMBL document CHEMBL4219132, “Sulfamic acid promoted one-pot synthesis of phenanthrene fused-dihydrodibenzo-quinolinones: Anticancer activity, tubulin polymerization inhibition and apoptosis inducing studies” (Bioorg Med Chem, 2018).
pIC50: −log10 of the molar value. Active and inactive are the calls of the source. The rule behind the calls is not given here.

Key:
A549 [1] = assay: Cytotoxicity against human A549 cells assessed as reduction in cell viability by measuring cell shrinkage at 1.25 to 10 uM after 48 hrs by phase contrast microscopy; type: functional, cell-based
In short: (§1)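 A549 cells (1×10^5 cells/mL) were plated in 6-well plates and left to adhere overnight. They were then incubated 48 h with 1.25, 2.5, 5.0 or 10.0 μM and examined for morphological changes by phase contrast microscopy at 200X.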

A549 [2] = assay: Induction of apoptosis in human A549 cells assessed as membrane blebbing at 10 uM after 48 hrs by AO/EB double staining based fluorescence microscopy; type: functional, cell-based
In short: (§2)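 A549 cells (1×10^6 cell/ml) were treated with different concentrations for 48 h at 37 °C in 5% CO2. Acridine orange and ethidium bromide (10 μg/mL each) were added, and after 10 min cells were viewed by fluorescence microscopy (ex 488/em 550 nm) at 200x.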

A549 [3] = assay: Induction of apoptosis in human A549 cells assessed as early apoptotic cells at 5 uM after 48 hrs by Annexin-V/propidium iodide staining based flow cytometry (reference value: 5.27%); type: functional
HCT-116 = assay: Cytotoxicity against human HCT116 cells assessed as cell growth inhibition after 48 hrs by MTT assay; type: functional, cell-based; conditions: HCT-116, 48 h
In short: (§3)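 MTT assay. Cells were seeded at 1×10^4 per well in their medium with 10% FBS and allowed 24 h at 37 °C. Compound diluted in medium was added alongside a vehicle control and left for 48 h. MTT (0.5 mg/mL) was then added for 4 h, formazan dissolved in DMSO, and absorbance read at 570 nm. IC50 is the concentration inhibiting 50% of cells.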

A549 [4] = assay: Induction of apoptosis in human A549 cells assessed as chromatin condensation at 10 uM after 48 hrs by AO/EB double staining based fluorescence microscopy; type: functional, cell-based; in short: as §2
A549 [5] = assay: Induction of apoptosis in human A549 cells assessed as cell shrinkage at 10 uM after 48 hrs by AO/EB double staining based fluorescence microscopy; type: functional; in short: as §2
A549 [6] = assay: Induction of ROS generation in human A549 cells after 24 hrs by DCFDA dye-based fluorescent microscopy; type: functional, cell-based
In short: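 A549 cells (1×10^6 cells/mL) were left to adhere overnight, then treated 24 h with 1.25, 2.5, 5.0 or 10.0 μM. Medium was replaced with medium containing 10 μM DCFDA for 30 min in the dark. Fluorescence was read on a plate reader (ex 488/em 525 nm) and cells were imaged by fluorescence microscopy. NAC and H2O2 (positive control) were included. Mean ± SEM, n=3.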

PC-3 = assay: Cytotoxicity against human PC3 cells assessed as cell growth inhibition after 48 hrs by MTT assay; type: functional, cell-based; conditions: PC-3, 48 h; in short: as §3
A549 [7] = assay: Cytotoxicity against human A549 cells assessed as reduction in cell viability by measuring cell detachment at 1.25 to 10 uM after 48 hrs by phase contrast microscopy; type: functional, cell-based; in short: as §1
A549 [8] = assay: Induction of apoptosis in human A549 cells assessed as necrotic cells at 5 uM after 48 hrs by Annexin-V/propidium iodide staining based flow cytometry (reference value: 0.63%); type: functional
A549 [9] = assay: Induction of mitochondrial membrane potential loss in human A549 cells assessed as depolarized cell population at 10 uM after 24 hrs by JC-1-dye based flow-cytometry (reference value: 8.31 +/- 3.72%)
A549 [10] = assay: Induction of apoptosis in human A549 cells assessed as necrotic cells at 2.5 uM after 48 hrs by Annexin-V/propidium iodide staining based flow cytometry (reference value: 0.63%); type: functional
A549 [11] = assay: Induction of apoptosis in human A549 cells assessed as viable cells at 1.25 uM after 48 hrs by Annexin-V/propidium iodide staining based flow cytometry (reference value: 93.39%); type: functional; conditions: A549, 48 h, read-out: Activity
A549 [12] = assay: Induction of apoptosis in human A549 cells after 48 hrs by Annexin-V/propidium iodide staining based flow cytometry; type: functional, cell-based
A549 [13] = assay: Induction of apoptosis in human A549 cells assessed as viable cells at 5 uM after 48 hrs by Annexin-V/propidium iodide staining based flow cytometry (reference value: 93.39%); type: functional; conditions: A549, 48 h, read-out: Activity
A549 [14] = assay: Induction of apoptosis in human A549 cells assessed as early apoptotic cells at 2.5 uM after 48 hrs by Annexin-V/propidium iodide staining based flow cytometry (reference value: 5.27%); type: functional
A549 [15] = assay: Induction of apoptosis in human A549 cells assessed as necrotic cells at 1.25 uM after 48 hrs by Annexin-V/propidium iodide staining based flow cytometry (reference value: 0.63%); type: functional
HT-29 = assay: Cytotoxicity against human HT-29 cells assessed as cell growth inhibition after 48 hrs by MTT assay; type: functional, cell-based; conditions: HT-29, 48 h; in short: as §3
[16] = Inhibition of pig brain tubulin polymerization assessed as reduction in tubulin assembly by fluorescence-based assay; design: species or system Sus scrofa
In short: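 Kit assay with porcine brain tubulin (2 mg/mL) in 80 mM PIPES pH 6.9, 2.0 mM MgCl2, 0.5 mM EGTA, 1.0 mM GTP and glycerol. Test compound was used at final 10, 5, 2.5 or 1.25 μM. Polymerization was followed for 1 h at 37 °C by fluorescence reporter incorporation (ex 360/em 440 nm). Runs were in duplicate, and IC50 is the concentration inhibiting 50% of assembly versus control.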

DU-145 = assay: Cytotoxicity against human DU145 cells assessed as cell growth inhibition after 48 hrs by MTT assay; type: functional, cell-based; conditions: DU-145, 48 h; in short: as §3
MCF7 = assay: Cytotoxicity against human MCF7 cells assessed as cell growth inhibition after 48 hrs by MTT assay; type: functional, cell-based; conditions: MCF7, 48 h; in short: as §3
A549 [17] = assay: Induction of apoptosis in human A549 cells assessed as horse-shoe shaped nuclei at 1.25 to 10 uM after 48 hrs by DAPI staining-based fluorescence microscopy; type: functional, cell-based
In short: (§4)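 A549 cells were treated for 48 h, washed with PBS, and permeabilised with 0.1% Tween 20 for 10 min. They were stained with 1 μM DAPI and viewed by fluorescence microscopy (ex 359/em 461 nm, DAPI filter) at 200X.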

A549 [18] = assay: Induction of apoptosis in human A549 cells assessed as apoptotic body formation at 10 uM after 48 hrs by AO/EB double staining based fluorescence microscopy; type: functional, cell-based; in short: as §2
A549 [19] = assay: Induction of apoptosis in human A549 cells assessed as viable cells at 10 uM after 48 hrs by Annexin-V/propidium iodide staining based flow cytometry (reference value: 93.39%); type: functional; conditions: A549, 48 h, read-out: Activity
A549 [20] = assay: Induction of apoptosis in human A549 cells assessed as late apoptotic cells at 2.5 uM after 48 hrs by Annexin-V/propidium iodide staining based flow cytometry (reference value: 0.71%); type: functional
A549 [21] = assay: Cell cycle arrest in human A549 cells assessed as accumulation at G2/M phase at 10 uM after 48 hrs by propidium iodide-staining based flow cytometry (reference value: 34.25 +/- 5.75%); type: functional
A549 [22] = assay: Induction of apoptosis in human A549 cells assessed as nuclei condensation at 1.25 to 10 uM after 48 hrs by DAPI staining-based fluorescence microscopy; type: functional, cell-based; in short: as §4
A549 [23] = assay: Induction of apoptosis in human A549 cells assessed as early apoptotic cells at 10 uM after 48 hrs by Annexin-V/propidium iodide staining based flow cytometry (reference value: 5.27%); type: functional
A549 [24] = assay: Induction of apoptosis in human A549 cells assessed as late apoptotic cells at 5 uM after 48 hrs by Annexin-V/propidium iodide staining based flow cytometry (reference value: 0.71%); type: functional
A549 [25] = assay: Induction of apoptosis in human A549 cells assessed as necrotic cells at 10 uM after 48 hrs by Annexin-V/propidium iodide staining based flow cytometry (reference value: 0.63%); type: functional
A549 [26] = assay: Induction of apoptosis in human A549 cells assessed as late apoptotic cells at 1.25 uM after 48 hrs by Annexin-V/propidium iodide staining based flow cytometry (reference value: 0.71%); type: functional
A549 [27] = assay: Induction of apoptosis in human A549 cells assessed as early apoptotic cells at 1.25 uM after 48 hrs by Annexin-V/propidium iodide staining based flow cytometry (reference value: 5.27%); type: functional
A549 [28] = assay: Cell cycle arrest in human A549 cells assessed as accumulation at sub G1 phase after 48 hrs by propidium iodide-staining based flow cytometry; type: functional
A549 [29] = assay: Induction of apoptosis in human A549 cells assessed as late apoptotic cells at 10 uM after 48 hrs by Annexin-V/propidium iodide staining based flow cytometry (reference value: 0.71%); type: functional
A549 [30] = assay: Cell cycle arrest in human A549 cells assessed as accumulation at sub G1 phase at 10 uM after 48 hrs by propidium iodide-staining based flow cytometry (reference value: 4.52 +/- 2.47%); type: functional
A549 [31] = assay: Induction of mitochondrial membrane potential loss in human A549 cells assessed as increase in depolarized cell population after 24 hrs by JC-1-dye based flow-cytometry
A549 [32] = assay: Cytotoxicity against human A549 cells assessed as cell growth inhibition after 48 hrs by MTT assay; type: functional, cell-based; conditions: A549, 48 h; in short: as §3
A549 [33] = assay: Induction of apoptosis in human A549 cells assessed as viable cells at 2.5 uM after 48 hrs by Annexin-V/propidium iodide staining based flow cytometry (reference value: 93.39%); type: functional; conditions: A549, 48 h, read-out: Activity

SMILES: COc1cc2c3c(c4cc(OC)c(OC)cc4c2cc1OC)C(c1ccc2c(c1)OCO2)CC(=O)N3 (stereo not drawn)
- Activity (A549 [1]): Dose-dependent effect
- Activity (A549 [2]): Active
- Activity (A549 [3]): 24.86%
- pIC50 (HCT-116): 5.12
- Activity (A549 [4]): Active
- Activity (A549 [5]): Active
- Activity (A549 [6]): Dose-dependent effect
- pIC50 (PC-3): 4.92
- Activity (A549 [7]): Dose-dependent effect
- Activity (A549 [8]): 0.01%
- Activity (A549 [9]): 79.8%
- Activity (A549 [10]): 0.01%
- viability at 1.25 µM (A549 [11]): 89.1%
- Activity (A549 [12]): Dose-dependent effect
- viability at 5 µM (A549 [13]): 74.2%
- Activity (A549 [14]): 17.3%
- Activity (A549 [15]): 0.09%
- pIC50 (HT-29): 5.11
- pIC50 [16]: 5.29
- pIC50 (DU-145): 4.76
- pIC50 (MCF7): 5.02
- Activity (A549 [17]): Active
- Activity (A549 [18]): Active
- viability at 10 µM (A549 [19]): 47.5%
- Activity (A549 [20]): 0.85%
- Activity (A549 [21]): 61.2%
- Activity (A549 [22]): Active
- Activity (A549 [23]): 50.6%
- Activity (A549 [24]): 0.92%
- Activity (A549 [25]): 0.01%
- Activity (A549 [26]): 1.32%
- Activity (A549 [27]): 9.5%
- Activity (A549 [28]): Dose-dependent effect
- Activity (A549 [29]): 1.93%
- Activity (A549 [30]): 31.22%
- Activity (A549 [31]): Dose-dependent effect
- pIC50 (A549 [32]): 5.50
- viability at 2.5 µM (A549 [33]): 81.8%
